Data published in ChEMBL document CHEMBL1125410, “Selective irreversible inhibitors of aldose reductase” (J Med Chem, 1992).

What was measured:
[1] = system: Aldehyde reductase AKR1A1 (Rattus norvegicus); assay: Compound was evaluated for irreversible inhibition of Rat kidney Aldehyde reductase (RKALR) at 10e-4 M
[2] = target: Aldo-keto reductase family 1 member B1 (Rattus norvegicus, UniProt P07943); assay: Compound was evaluated for the inhibition of Rat Lens Aldose reductase (RLAR)
Summary of the method: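 Purified rat lens aldose reductase and rat kidney aldehyde reductase, each homogeneous on SDS-PAGE. The 1.0 mL assay held equal enzyme units in 0.10 M Na,K phosphate (pH 6.2), 0.3 mM NADPH, 10 mM DL-glyceraldehyde and inhibitor. The NADPH decrease at 340 nm was followed over 4 min, with no-substrate absorbance controls. IC50 is given as mean ± SD.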

[3] = Ratio of IC50(RKALR) vs IC50(RLAR)
[4] = target: Aldo-keto reductase family 1 member B1 (Rattus norvegicus) (UniProt P07943); assay: Compound was evaluated for irreversible inhibition of Rat Lens Aldose reductase (RLAR) at 10e-4 M
Summary of the method: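 Each purified reductase was desalted into 0.1 M phosphate (pH 7.4) to remove glycerol and 2-mercaptoethanol. Enzyme (ca. 0.3 unit/mL) was exposed to inhibitor or buffer alone for 15 min at room temperature. A 400 µL aliquot was then desalted into pH 7.0 phosphate with 10 mM 2-mercaptoethanol, and BSA was added. The eluate was kept on ice, and residual activity was read from NADPH loss at 340 nm with DL-glyceraldehyde. Runs were at least triplicate and averaged.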

[5] = target: Aldo-keto reductase family 1 member B1 (Rattus norvegicus) (UniProt P07943); assay: Protection by the compound of irreversible inhibition of Rat Lens Aldose reductase by [5-(2-Iodo-acetyl)-1,3-dioxo-1H,3H-benzo[de]isoquinolin-2-yl]-acetic acid(0.1 mM) at 0.01 mM concentration; format: functional
Summary of the method: (§1)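 Rat lens aldose reductase was desalted into 0.1 M phosphate (pH 7.4). The enzyme was preincubated 5 min with the reversible inhibitor, then the iodoacetamide label was added for a further 5 min. Unreacted reagent was removed by desalting into buffer with 10 mM 2-mercaptoethanol, BSA was added, and residual activity was read by NADPH loss at 340 nm. Runs were at least triplicate and averaged.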

[6] = target: Aldo-keto reductase family 1 member B1 (Rattus norvegicus) (UniProt P07943); assay: Protection by the compound of irreversible inhibition of Rat Lens Aldose reductase by [5-(2-Iodo-acetyl)-1,3-dioxo-1H,3H-benzo[de]isoquinolin-2-yl]-acetic acid(0.01 mM) at 0.1 mM concentration; format: functional
Summary of the method: as §1

[7] = target: Aldo-keto reductase family 1 member B1 (Rattus norvegicus) (UniProt P07943); assay: Protection by the compound of irreversible inhibition of Rat Lens Aldose reductase by [5-(2-Iodo-acetyl)-1,3-dioxo-1H,3H-benzo[de]isoquinolin-2-yl]-acetic acid(0.1 mM) at 1 mM concentration; format: functional
Summary of the method: as §1

[8] = target: Aldo-keto reductase family 1 member B1 (Rattus norvegicus) (UniProt P07943); assay: Protection by the compound of irreversible inhibition of Rat Lens Aldose reductase by [5-(2-Iodo-acetyl)-1,3-dioxo-1H,3H-benzo[de]isoquinolin-2-yl]-acetic acid(0.01 mM) at 0.01 mM concentration; format: functional
Summary of the method: as §1

[9] = target: Aldo-keto reductase family 1 member B1 (Rattus norvegicus) (UniProt P07943); assay: Protection by the compound of irreversible inhibition of Rat Lens Aldose reductase by [5-(2-Iodo-acetyl)-1,3-dioxo-1H,3H-benzo[de]isoquinolin-2-yl]-acetic acid(0.01 mM) at 1 mM concentration; format: functional
Summary of the method: as §1

[10] = target: Aldo-keto reductase family 1 member B1 (Rattus norvegicus) (UniProt P07943); assay: Protection by the compound of irreversible inhibition of Rat Lens Aldose reductase by [5-(2-Iodo-acetyl)-1,3-dioxo-1H,3H-benzo[de]isoquinolin-2-yl]-acetic acid(0.1 mM) at 0.1 mM concentration; format: functional
Summary of the method: as §1

O=C(O)CN1C(=O)c2cccc3cc(N=C=S)cc(c23)C1=O
inhibition [1]: 0%

O=C(O)CN1C(=O)c2cccc3cc(NC(=O)CBr)cc(c23)C1=O
IC50 [2]: 600 nM | Ratio [3]: 13 Ratio | inhibition [4]: 46%

CC(=O)Nc1cc2c3c(cccc3c1)C(=O)N(CC(=O)O)C2=O
IC50 [2]: 640 nM | Protection [5]: 17% | Ratio [3]: 10 | Protection [6]: 43% | Protection [7]: 39% | Protection [8]: 11% | Protection [9]: 100% | Protection [10]: 19%

O=C(O)CN1C(=O)c2cccc3cc(C(=O)CI)cc(c23)C1=O
inhibition [4]: 89%
